# The full list was thinned out, with hits kept by preference.
# S1P4 antagonist: antagonists of human S1P4 receptor. O95977. S1P4-expressing cells, antagonist mode, reporter read-out. inhibition, % at 4.98 µM. 220,000 compounds, 0.26% hits. AID 1510; in the data active = inhibition above about 29%;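 also: 0% = wells stimulated with agonist and 100% = vehicle wells without agonist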
# MDM2 E3 inh: blocks human Mdm2 ubiquitin ligase activity | cell-based MDM2 ubiquitination luciferase reporter, 2 h; 0 = plate control, 100 = twice control, blank-subtracted | AID 1230 | 210,000 compounds, 0.11% hits | signal enhancement, % at 5 µM;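 active = signal enhancement of 30% or more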;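 also: luminescence tracks abundance of the self-degrading MDM2-luciferase fusion protein; higher signal means inhibition of MDM2 E3 ligase activity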
# Target sequence (Q00987 whole entry, looked up, the tested form may be a part): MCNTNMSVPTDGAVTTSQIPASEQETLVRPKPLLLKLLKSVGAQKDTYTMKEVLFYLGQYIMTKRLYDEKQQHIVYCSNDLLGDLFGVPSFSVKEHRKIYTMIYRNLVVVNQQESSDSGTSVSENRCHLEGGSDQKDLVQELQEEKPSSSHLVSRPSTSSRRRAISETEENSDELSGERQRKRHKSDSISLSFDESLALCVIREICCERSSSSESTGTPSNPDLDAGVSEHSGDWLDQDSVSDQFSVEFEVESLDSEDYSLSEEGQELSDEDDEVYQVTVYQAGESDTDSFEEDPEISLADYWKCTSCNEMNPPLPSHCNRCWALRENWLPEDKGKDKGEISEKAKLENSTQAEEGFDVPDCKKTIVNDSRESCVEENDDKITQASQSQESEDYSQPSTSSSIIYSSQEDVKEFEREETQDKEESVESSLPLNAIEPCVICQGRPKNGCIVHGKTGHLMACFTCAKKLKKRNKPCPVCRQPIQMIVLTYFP
#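 Assay system: stable mammalian line carrying autodegrading MDM2–luciferase fusion reporter; Input: 2000 cells in each well; Compound dosing: single-point 5 µM; Schedule: 2 h compound exposure at 37 °C; Signal: SteadyLite luciferase luminescence after 15 min room-temperature reagent incubation; Evaluation: % luminescence enhancement versus blank-corrected plate control mean; Benchmarks: plate controls and plate blanks.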
# S1P4 agonist: activates the human S1P4 receptor; O95977; S1P4-expressing cell line, agonist reporter assay; activation, % at 4.98 µM; 220,000 compounds, 0.35% hits; in the data active = activation above about 11%;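 also: 0% = DMSO vehicle and 100% = reference agonist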
# Lmaj promast: Leishmania major promastigote growth inhibition | AID 1063 | 200,000 compounds, 9% hits | inhibition, % at 10 µM | Leishmania major promastigotes, resazurin fluorescence viability; in the data active = inhibition above about 50%;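 also: promastigotes grown with compound for 44 hours at 28 °C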
# S1P3 antagonist: antagonists of human S1P3 receptor; inhibition, % at 4.98 µM; CHO S1P3 NFAT-BLA reporter, FRET fluorescence, antagonist mode; 170,000 compounds, 0.27% hits;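 active = inhibition above the plate cutoff, the mean inhibition of test wells on that plate plus 3 SD, cut at about 28% in these data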;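 also: cells challenged with S1P at its EC80 of 0.8 µM; blue over green emission ratio from cleaved BLA substrate after 4 h stimulation; 0% = S1P-stimulated wells and 100% = unstimulated DMSO-only wells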
# Starred values were filed as active, the others as inactive; nt = no result shown.
SMILES,S1P4 antagonist,MDM2 E3 inh,S1P4 agonist,Lmaj promast,S1P3 antagonist
CS(=O)(=O)N(CC(=O)Nc1ccccc1Sc1ccccc1)c1ccc(F)cc1,4.8,0.6,-2.0,75.7*,nt
O=C1NC2(CCc3ccccc32)C(=O)N1CCOc1ccc(Cl)cc1 (stereo unspecified),13.4,-26.2,0.3,8.2,nt
O=C(/C=C/c1ccc([N+](=O)[O-])cc1)OCC(=O)N1c2ccccc2Sc2ccccc21,-8.5,-0.2,0.3,5.8,-11.7
CC(C(=O)NCc1ccco1)n1cc([N+](=O)[O-])cn1 (stereo unspecified),1.8,-5.7,1.9,1.4,-18.6
c1ccc(CN2CCC(Nc3nc(-c4cccnc4)nc4ccccc34)CC2)cc1,-17.0,3.2,-0.1,97.9*,-7.8
CCN(CC)C(=O)C1CCCN(c2ccc([N+](=O)[O-])cc2/C=N/NC(=O)c2ccccc2)C1 (stereo unspecified),-0.4,-21.6,0.8,11.5,-5.2
Cc1ccccc1OCC(O)Cn1c2ccccc2c2ccccc21 (stereo unspecified),-17.2,1.9,0.0,91.2*,nt
CC(C)(C)c1ccc(NC(=S)NCc2cccs2)cc1,-0.4,-22.3,1.6,14.3,nt
O=S(=O)(c1ccc(Cl)s1)N1CCN(C/C=C/c2ccccc2)CC1,1.7,-11.3,1.2,82.8*,5.8
N#CC1=C(N)OC2=C(C(=O)CC(c3ccccc3)C2)C1c1cccnc1 (stereo unspecified),-0.4,-6.8,0.6,93.4*,-0.5
Cc1ccccc1N=C1NC(=O)CS1,6.2,-13.7,1.2,-1.3,-19.1
COc1ccc(C2C(C(=O)N3CCCC3)c3cc(OC)c(OC)cc3C(=O)N2C)cc1OC (stereo unspecified),-8.8,-4.1,0.1,-3.3,nt
COc1ccc(C2c3c(ncn(Cc4ccco4)c3=N)Oc3ccc4ccccc4c32)cc1 (stereo unspecified),5.0,-15.2,-0.2,99.0*,1.0
CC(=O)Nc1ccc(C(=O)Cn2c3[n+](c4c(F)c(F)ccc42)CCCCC3)cc1,2.8,-3.8,-0.8,-5.0,4.3
Cc1ccc2[nH]c(=O)c(CN(CC3CCCO3)C(=S)Nc3ccccc3)cc2c1 (stereo unspecified),-11.1,6.4,1.4,54.3*,8.1
CC(O)CNCCCCOc1ccc(OCc2ccccc2)cc1 (stereo unspecified),-8.5,-4.5,2.4,96.9*,6.4
O=C1CN(CC(=O)N2CCOCC2)c2ccccc2O1,10.4,-13.1,-2.9,-0.7,-21.6
CC1CCN(S(=O)(=O)c2ccc3c(c2)CCN3C(=O)CCC(=O)O)CC1,-2.8,-4.0,-3.1,-7.8,-24.3
CCOCCCn1c(SC(C(=O)Nc2cc(C)ccc2C)c2ccccc2)nnc1-c1ccc(Cl)cc1 (stereo unspecified),-15.9,4.5,1.4,60.7*,-30.6
Cc1ccc(-c2nc3c(=O)n(C)c4ccccc4c3o2)cc1,6.9,-9.7,2.1,62.6*,-5.1
O=C(NCc1ccco1)C1Cc2ccccc2CN1S(=O)(=O)c1ccccc1F (stereo unspecified),9.5,nt,0.9,-4.1,16.5
Cc1ccccc1NC(=O)c1cccc(Cn2cc(Br)c([N+](=O)[O-])n2)c1,-6.2,-11.9,-1.1,17.4,nt
CC(=O)NC(c1cccc([N+](=O)[O-])c1)c1c(OC(C)=O)ccc2ccccc12 (stereo unspecified),-10.7,6.2,1.3,71.4*,nt
Nc1nnn(CC(=O)N/N=C/C=C/c2ccccc2)n1,3.0,-13.8,0.1,nt,2.5
C/C(=N\NC(=O)C(N)=O)c1cccc(C(F)(F)F)c1,-3.2,-0.1,0.3,3.0,-14.7
SMILES,S1P4 antagonist,MDM2 E3 inh,S1P4 agonist,Lmaj promast,S1P3 antagonist
CC1=NOC(=O)/C1=C/c1ccc(-c2ccc(Cl)cc2)o1,-12.3,nt,-1.6,99.8*,nt
COc1ccc2c(c1)CC/C(=C\c1ccc(C)o1)C2=O,13.8,-8.5,1.8,nt,0.6
CCOC(=O)C1CCCN(C(=O)c2ccc(CNc3c(N4CCC(C)CC4)c(=O)c3=O)cc2)C1 (stereo unspecified),1.6,91.5*,0.2,-6.5,12.7
NC(N)=Nc1nc(-c2ccccc2)c2cc(F)ccc2n1,-16.1,-29.7,1.7,100.0*,-19.9
COc1ccc(NC(=O)C(C)N2C(=O)c3ccccc3C2=O)cc1S(=O)(=O)N1CCOCC1 (stereo unspecified),-4.3,-3.7,2.8,9.7,8.2
Cc1ccc(N(CC(=O)NN=C2CCN(C)CC2)S(=O)(=O)c2ccccc2)c(C)c1,-3.5,-6.1,-0.5,59.6*,-4.5
O=C(Nc1cccnc1)c1ccc(S(=O)(=O)N2CCCCCC2)cc1,-0.7,-15.1,1.1,5.9,nt
O=c1c2nnn(-c3ccccc3)c2ncn1C/C=C/c1ccccc1,6.5,-4.9,2.8,-9.7,-17.9
CCCCN(C)Cc1c(O)ccc2c(-c3ccccc3)cc(=O)oc12,-0.9,-1.1,0.5,64.9*,-12.2
Cc1ccccc1C(=O)Oc1ccc(-c2csnn2)cc1,-2.0,-17.3,0.4,nt,7.2
CCN(CC)CCCNC(=O)c1ccc2c(Cl)c3c(nc2c1)CCCC3,-3.8,-24.8,-0.5,82.7*,-2.9
Cn1c(Sc2ccc([N+](=O)[O-])cc2C(F)(F)F)nnc1-c1ccccc1,-2.4,5.7,-1.1,61.7*,nt
CCOc1ccc2nc(N3CCC(C(=O)N4CCN(C5CCCCC5)CC4)CC3)sc2c1,-10.4,-23.5,2.0,95.4*,1.2
COc1ccc(C(=O)NC=C2C(=O)OC(C)(C)OC2=O)cc1,9.5,-25.1,-0.7,-10.8,-11.0
Cc1cccc(/C=N/N(CCO)C2=NS(=O)(=O)c3ccccc32)c1,-20.4,-0.3,-1.7,1.0,-2.0
CN(C)n1cnc2ccsc2c1=O,5.5,0.5,0.5,-0.4,-10.3
COc1cc(C2C(C#N)=C(N)OC3=C2C(=O)CC(C)(C)C3)ccc1OC(=O)N1CCOCC1 (stereo unspecified),-8.5,-18.8,-2.4,-5.4,-11.8
O=C(COC(=O)Cn1cnc2ccccc21)NCCC1=CCCCC1,-2.8,-7.7,-0.7,10.5,1.2
CCN(CC)S(=O)(=O)c1ccc(N2CCOCC2)c(NC(=O)C(=O)c2c(-c3ccccc3)cc3ccccn23)c1,3.0,-4.7,-2.9,24.0,nt
O=C/C(=C\Nc1ccccn1)c1nc2ccccc2o1,-5.5,nt,2.4,73.0*,nt
COc1ccc(/C=C2\CCC/C(=C\C=N\N(C)C)C2=O)cc1,27.4,-0.2,0.9,92.8*,-9.8
CC1=NN(c2ccccc2)C(=O)/C1=C\c1cc(C)n(C)c1C,4.6,-3.5,-0.7,nt,-1.3
CC1(C)COCN1S(=O)(=O)c1ccc(C(=O)Nc2nnc(-c3ccc(Cl)s3)o2)cc1,-0.2,0.4,0.6,99.0*,9.2
